The source of these data is ChEMBL document CHEMBL1139103, “Identification of novel glycine sulfonamide antagonists for the EP1 receptor” (Bioorg Med Chem Lett, 2007).

The target of assay [1] is T1, Prostaglandin E2 receptor EP3 subtype (Homo sapiens, UniProt P43115).
T1 sequence (P43115 whole entry): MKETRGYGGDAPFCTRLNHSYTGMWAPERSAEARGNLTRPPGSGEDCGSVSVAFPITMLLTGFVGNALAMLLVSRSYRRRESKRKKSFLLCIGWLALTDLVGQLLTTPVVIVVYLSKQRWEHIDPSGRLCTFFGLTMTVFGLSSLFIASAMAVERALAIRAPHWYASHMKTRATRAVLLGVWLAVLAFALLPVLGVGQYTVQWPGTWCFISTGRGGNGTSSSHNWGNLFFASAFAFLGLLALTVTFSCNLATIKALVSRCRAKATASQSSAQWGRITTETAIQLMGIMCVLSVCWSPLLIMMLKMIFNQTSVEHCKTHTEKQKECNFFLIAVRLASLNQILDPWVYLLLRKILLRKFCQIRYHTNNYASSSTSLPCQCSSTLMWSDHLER
Kind of assay: Antagonist activity at human EP3 expressed in CHOK1 cells receptor assessed as inhibition intracellular calcium mobilization by FLIPR assay. Type of assay: functional, cell-based, CHO-K1. In outline:
(§1)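 Stable EP1- or EP3-transfected CHO-K1 whole cells loaded with calcium-sensitive dye Fluo-3; inhibition of PGE2-evoked intracellular Ca2+ mobilisation read on a fluorimetric imaging plate reader (FLIPR). IC50s converted to pKi. Means of at least two experiments unless specified.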
(Calcium assays in cells follow changes in intracellular calcium, usually with a dye or a luminescent sensor.)

A further assay is filed under the species Homo sapiens. The experiment in a line: Selectivity for EP1 receptor over EP3 receptor.
The target of another assay is T2, Thromboxane A2 receptor (Homo sapiens, UniProt P21731).
T2 sequence (P21731 whole entry): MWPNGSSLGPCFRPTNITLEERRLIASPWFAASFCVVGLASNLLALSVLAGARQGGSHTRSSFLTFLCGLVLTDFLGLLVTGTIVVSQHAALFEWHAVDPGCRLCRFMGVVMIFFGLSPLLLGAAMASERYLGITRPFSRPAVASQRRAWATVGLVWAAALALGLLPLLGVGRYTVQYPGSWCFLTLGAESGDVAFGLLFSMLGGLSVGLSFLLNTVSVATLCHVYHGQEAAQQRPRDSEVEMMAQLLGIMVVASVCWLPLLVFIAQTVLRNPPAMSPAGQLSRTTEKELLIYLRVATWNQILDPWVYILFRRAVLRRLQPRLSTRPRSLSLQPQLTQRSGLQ
Kind of assay: Inhibition of TP receptor.

The target in assay [2] is Prostaglandin F2-alpha receptor (Homo sapiens, UniProt P43088). Kind of assay: Inhibition of FP receptor.
The target in a further assay is T3, Cytochrome P450 1A2 (Homo sapiens, UniProt P05177).
T3 sequence (P05177 whole entry): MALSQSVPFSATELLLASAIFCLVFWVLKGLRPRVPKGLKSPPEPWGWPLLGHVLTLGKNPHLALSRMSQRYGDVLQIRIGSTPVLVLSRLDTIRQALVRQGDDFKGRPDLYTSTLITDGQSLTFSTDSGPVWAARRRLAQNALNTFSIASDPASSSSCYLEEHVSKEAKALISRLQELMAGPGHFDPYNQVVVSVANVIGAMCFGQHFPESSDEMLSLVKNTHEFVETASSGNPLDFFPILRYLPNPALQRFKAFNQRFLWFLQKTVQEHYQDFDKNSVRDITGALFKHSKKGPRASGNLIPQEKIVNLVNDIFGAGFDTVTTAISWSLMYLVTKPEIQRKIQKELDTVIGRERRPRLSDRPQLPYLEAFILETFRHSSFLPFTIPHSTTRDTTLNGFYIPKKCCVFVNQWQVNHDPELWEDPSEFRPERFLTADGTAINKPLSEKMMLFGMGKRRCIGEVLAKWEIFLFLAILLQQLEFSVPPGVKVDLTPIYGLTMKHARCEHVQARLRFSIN
Kind of assay: Inhibition of CYP1A2. Type of assay: ADME.

In another assay the target is Cytochrome P450 2C9 (Homo sapiens, UniProt P11712). The experiment in a line: Inhibition of CYP2C9. The assay is classed as ADME.
The target in the next assay is Cytochrome P450 2C19 (Homo sapiens, UniProt P33261). The experiment in a line: Inhibition of CYP2C19. Type of assay: ADME.
In the next assay the target is Cytochrome P450 2D6 (Homo sapiens, UniProt P10635). Kind of assay: Inhibition of CYP2D6. Type of assay: ADME.
The target of the next assay is Cytochrome P450 3A4 (Homo sapiens, UniProt P08684). Kind of assay: Inhibition of CYP3A4. Type of assay: ADME.
Assay [3] addresses T4, Prostaglandin E2 receptor EP1 subtype (Homo sapiens, UniProt P34995).
T4 sequence (P34995 whole entry): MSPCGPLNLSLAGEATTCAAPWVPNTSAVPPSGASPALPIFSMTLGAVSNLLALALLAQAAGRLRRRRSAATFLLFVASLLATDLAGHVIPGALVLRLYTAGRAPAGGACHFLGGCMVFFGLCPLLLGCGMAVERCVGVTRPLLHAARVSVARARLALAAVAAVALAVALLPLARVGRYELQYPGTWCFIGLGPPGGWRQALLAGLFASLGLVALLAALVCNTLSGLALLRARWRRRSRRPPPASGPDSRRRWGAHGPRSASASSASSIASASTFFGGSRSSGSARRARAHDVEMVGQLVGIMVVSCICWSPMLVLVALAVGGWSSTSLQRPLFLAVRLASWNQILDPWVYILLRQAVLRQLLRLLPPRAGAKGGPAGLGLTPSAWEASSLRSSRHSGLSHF
The experiment in a line: Antagonist activity at human EP1 expressed in CHOK1 cells receptor assessed as inhibition of intracellular calcium mobilization by FLIPR assay. Type of assay: functional, cell-based, CHO-K1. In outline:
as §1

For assay [4], the target named is T4, Prostaglandin E2 receptor EP1 subtype. The experiment in a line: Displacement of [3H]PGE2 from EP1 expressed in CHO cells. Type of assay: cell-based. In outline: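 Membranes from stable EP1-transfected CHO-K1 cells incubated with compound and [3H]-PGE2 (3 nM final) for 30 min at 30 °C. Bound radioactivity counted by liquid scintillation. Means of at least four experiments.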
For orientation: In a radioligand displacement assay an active substance lowers the binding of a labelled ligand.

Assay [5] has the same target. The experiment in a line: Antagonist activity at human EP1 receptor expressed in CHO cells receptor by […] reporter gene assay. Type of assay: functional, cell-based. Conditions: read-out: pA2 (converted). In outline: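 CHO cells stably co-transfected with NFAT reporter gene and human EP1 (pCIN3) were quiesced 24 h before assay. PGE2 concentration-response curves run without antagonist and with five antagonist concentrations, 4 h incubation, luciferase readout. Dose ratios from PGE2 EC50s; log(dose ratio − 1) vs log[antagonist] fitted by linear regression to give pA2 and slope.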
Background: A reporter such as luciferase makes a cellular process visible.

Each structure is given as a SMILES string.

Sequence of Cytochrome P450 2D6 (P10635 whole entry): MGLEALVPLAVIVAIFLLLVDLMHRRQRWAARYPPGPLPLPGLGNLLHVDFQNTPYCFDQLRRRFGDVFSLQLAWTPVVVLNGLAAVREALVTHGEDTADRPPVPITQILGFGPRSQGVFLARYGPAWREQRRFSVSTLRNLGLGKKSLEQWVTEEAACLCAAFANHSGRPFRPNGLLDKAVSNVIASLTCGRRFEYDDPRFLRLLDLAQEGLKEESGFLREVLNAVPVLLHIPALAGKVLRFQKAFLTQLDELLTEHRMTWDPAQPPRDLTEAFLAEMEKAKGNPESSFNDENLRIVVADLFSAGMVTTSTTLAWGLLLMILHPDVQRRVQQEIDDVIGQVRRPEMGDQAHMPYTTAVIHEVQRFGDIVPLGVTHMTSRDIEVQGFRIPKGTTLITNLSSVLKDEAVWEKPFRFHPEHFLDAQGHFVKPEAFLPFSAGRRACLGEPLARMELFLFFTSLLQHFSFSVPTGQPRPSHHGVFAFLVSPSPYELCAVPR
Sequence of Prostaglandin F2-alpha receptor (P43088 whole entry): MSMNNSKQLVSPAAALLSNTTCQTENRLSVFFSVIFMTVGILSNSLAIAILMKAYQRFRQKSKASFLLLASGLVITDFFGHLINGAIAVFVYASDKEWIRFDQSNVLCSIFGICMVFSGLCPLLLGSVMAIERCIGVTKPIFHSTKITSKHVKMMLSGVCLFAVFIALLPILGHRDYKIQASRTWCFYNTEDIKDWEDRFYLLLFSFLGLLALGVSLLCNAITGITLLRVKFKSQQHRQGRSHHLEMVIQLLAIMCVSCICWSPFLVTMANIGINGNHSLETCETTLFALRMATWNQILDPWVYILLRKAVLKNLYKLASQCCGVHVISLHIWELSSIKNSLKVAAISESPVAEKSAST
Sequence of Cytochrome P450 2C9 (P11712 whole entry): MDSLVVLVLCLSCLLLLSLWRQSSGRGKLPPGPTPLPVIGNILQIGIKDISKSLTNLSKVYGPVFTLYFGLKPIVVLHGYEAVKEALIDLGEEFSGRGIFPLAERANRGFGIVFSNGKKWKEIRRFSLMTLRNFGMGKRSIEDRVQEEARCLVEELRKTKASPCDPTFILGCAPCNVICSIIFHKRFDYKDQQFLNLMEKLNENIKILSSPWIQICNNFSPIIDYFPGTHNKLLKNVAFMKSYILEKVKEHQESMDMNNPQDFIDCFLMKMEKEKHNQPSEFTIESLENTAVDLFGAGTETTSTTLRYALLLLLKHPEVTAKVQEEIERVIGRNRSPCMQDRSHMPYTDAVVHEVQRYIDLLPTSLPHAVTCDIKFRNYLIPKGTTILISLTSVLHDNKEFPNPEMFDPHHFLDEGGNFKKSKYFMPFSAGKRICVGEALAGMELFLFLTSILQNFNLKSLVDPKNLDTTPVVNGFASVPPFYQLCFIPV
Sequence of Cytochrome P450 3A4 (P08684 whole entry): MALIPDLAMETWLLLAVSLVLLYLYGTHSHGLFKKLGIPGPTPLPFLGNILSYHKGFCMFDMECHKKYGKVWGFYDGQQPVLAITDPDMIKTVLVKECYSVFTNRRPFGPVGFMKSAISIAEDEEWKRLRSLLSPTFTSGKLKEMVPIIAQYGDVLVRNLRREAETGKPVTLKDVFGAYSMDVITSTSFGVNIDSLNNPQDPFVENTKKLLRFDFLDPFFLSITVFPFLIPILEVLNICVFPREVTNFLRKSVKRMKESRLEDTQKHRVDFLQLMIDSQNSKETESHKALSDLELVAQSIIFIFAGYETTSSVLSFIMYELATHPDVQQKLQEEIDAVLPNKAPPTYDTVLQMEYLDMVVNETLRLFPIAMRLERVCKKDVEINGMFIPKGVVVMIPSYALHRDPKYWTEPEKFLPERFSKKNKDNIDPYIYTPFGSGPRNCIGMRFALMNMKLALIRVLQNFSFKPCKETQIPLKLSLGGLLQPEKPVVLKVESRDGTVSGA
Sequence of Cytochrome P450 2C19 (P33261 whole entry): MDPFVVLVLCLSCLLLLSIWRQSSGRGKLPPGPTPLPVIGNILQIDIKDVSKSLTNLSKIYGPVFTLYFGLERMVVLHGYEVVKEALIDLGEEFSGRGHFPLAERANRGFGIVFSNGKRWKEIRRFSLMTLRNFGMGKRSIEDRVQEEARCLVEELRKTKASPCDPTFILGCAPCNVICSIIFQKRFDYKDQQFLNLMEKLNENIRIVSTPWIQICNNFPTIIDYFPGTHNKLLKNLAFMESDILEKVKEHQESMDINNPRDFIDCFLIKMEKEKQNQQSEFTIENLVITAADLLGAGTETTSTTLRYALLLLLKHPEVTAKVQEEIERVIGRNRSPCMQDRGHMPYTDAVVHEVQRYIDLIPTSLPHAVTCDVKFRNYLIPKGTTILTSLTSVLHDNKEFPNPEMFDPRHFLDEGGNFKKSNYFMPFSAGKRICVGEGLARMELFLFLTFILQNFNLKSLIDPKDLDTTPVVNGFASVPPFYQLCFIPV

Broadly, the Ki is a measure of affinity in units of concentration, obtained from inhibition or displacement. As a reminder, the IC50 is the concentration needed to halve the response being measured. With `CCc1ccccc1N(CC(=O)NCc1ccc(Cl)cc1)S(=O)(=O)c1ccc(C)cc1`, the Ki was 0.794 µM in [1], 0.0115 µM in assay [3] and 0.01 µM in assay [4]. In the assay filed under Homo sapiens, the Ratio pKi was 100. In addition, the IC50 on Thromboxane A2 receptor was greater than 10 µM; in [2], 4.17 µM; against Cytochrome P450 1A2 it was 31.6 µM; against Cytochrome P450 2C9, 6.31 µM; on Cytochrome P450 2C19, 2 µM; against Cytochrome P450 2D6, 100 µM. Moreover, at Cytochrome P450 3A4, the midpoint of inhibition, the IC50, lay at 0.251 µM.
Consider `CCc1ccccc1N(CC(=O)NCCc1ccc(OC)c(OC)c1)S(=O)(=O)c1ccc(C)cc1`, for which the inhibition constant (Ki) in assay [3] was 0.0135 µM. In addition, the Kb in assay [5] was 0.00501 µM.
